# Measurements: the EternaBench riboswitch data
# System: MS2 coat protein
# Assay: apparent Kd, MS2 coat protein; higher = weaker binding; RNA-MaP array; FMN 200 µM where present
# Outline: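 Apparent Kd: the median of filtered binding-curve fits from single clusters. Designs were transcribed on Illumina sequencing-chip clusters by stalled E. coli RNA polymerase and titrated with SNAP-549-labelled MS2 coat protein from 0.7 or 1.5 nM, doubling to 3 µM, in 100 mM Tris-HCl pH 7.5, 80 mM KCl, 4 mM MgCl2, BSA, DTT, yeast tRNA and Tween-20. Each series ran without and then with constant ligand, and green signal was normalised to red-channel RNA signal and control-cluster median Fmax.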
# [1] = designed as: OFF switch for flavin mononucleotide, no ligand
# [2] = ligand present: flavin mononucleotide, designed as: OFF switch for flavin mononucleotide
# [3] = designed as: ON switch for flavin mononucleotide, no ligand
# [4] = ligand present: flavin mononucleotide, designed as: ON switch for flavin mononucleotide
Sequence,apparent Kd [1],apparent Kd [2],apparent Kd [3],apparent Kd [4]
UCUAGACAUGAGGAUCACCCAUGUGAGGAUAUGAUGCGAUCGUCGAAAGACGAUAGCAUCAGAAGGCACAAAUG,66.5 nM,200 nM,,
AUCAGCUCGUCAGGAUAUACGUCACUGCGUCAGCAGUGUGGUAAGAUCACAUGAGGAUCACCCAUGUAGAAGGGAAGAGCUGAU,15.1 nM,232 nM,,
GGACCGUGCAGAGUUGGCGGUCGGCAGGAUAUGACAUGAGGAUCACCCAUGUGAACUCCAUUGGGUCAGAAGGGCCACGACACA,17.6 nM,78 nM,,
UAGGUCGACGUAGGAUAUGUAGGAUAUUCCUACAUGAGGAUCACCCAUGUUGAAAUGGAAGAAGGACAGAAGGACGUUGACCUU,,,56.7 nM,13.6 nM
GUAGCGCUUGACAUGAGGAUCACCCAUGUUAGAUUGUUAUGUCAGGAUAUAGUCUAGAAACUAGACUAGAAGGGAUAUGCUACU,,,251 nM,39.8 nM
AGCAUGCUAGGAUAUACGAAACAUUAGGGUUCUUUGUAUGAACAUGAGGAUCACCCAUGUAGAAGGAGCGUGCA,109 nM,170 nM,,
UCGUCCUCGUGCUAGGAUAUCCAUCGUAAAACAUGAGGAUCACCCAUGUAGAAAUGCGCCUACGAGGAGAAGGAGCGAUGUGGAU,,,20.6 nM,15.2 nM
AGUAAGAUGCAGAAGGUGUCAGCGAGAGCUGCGACAUGAGGAUCACCCAUGUGUCGGUGACGACGCAAGGAUAUGCAUCUUACA,,,138 nM,56.6 nM
GGUACUCAAAGAGUACCAAUACGAACAUGAGGAUCACCCAUGUAGGAUAUGCUACUCACAGAGUAGCAGAAGGACAUGUGCCUA,20.8 nM,136 nM,,
UUAAUUAAUUAAGCGCAAGAUCACAUGAGGAUCACCCAUGUAUAGGAUAUCAGCUCGAUUAGAGCUGAGAAGGAUACAUAGCGC,203 nM,568 nM,,
CGAUAUAUGAAGGGCGAACGCGCACAUGAGGAUCACCCAUGUAGAAGGCGGUCCGCAACGCGGAUCGAGGAUAUAUAGUAUACG,27.5 nM,30.7 nM,,
CCUCGUUGGGAGGAUAUCCUUUUGGUUGGAGGAGGAGAAGGCUCGACAUGAGGAUCACCCAUGUGGGAUUUCCU,74.8 nM,211 nM,,
UAGAUUUAUGUAGGAUAUACAUUUUUUAUGUAUGUAGAAGGACAUGAGGAUCACCCAUGUAAAUAAAUAUUAAAUAUCAUAAUU,30.4 nM,23.8 nM,,
UUCAUGUGAGGAUAUCAGUAGUAAAAAAAUAAAAUUACUACUGAGAAGGCACAUGAGGAUCACCCAUGUGUCUC,22.1 nM,26.6 nM,,
CAAGUACCAGAGGAUAUGGCGGUGCACUCCGUGCCAGAAGGUUGGACAUGAGGAUCACCCAUGUGCGAUUAGCU,26 nM,27.1 nM,,
GCUAUCGGGUGAGGAUAUAUGGUUGUGAUUAAAAUAGAAGGCAUCUCAGAAGACAUGAGGAUCACCCAUGUAGUUAAGAUGGCA,,,63.4 nM,46.8 nM
AUAGGCCUAGGAUAUACAUGAGGAUCACCCAUGUUAAUAAUUCGAUCAUGAUAAACGUGUAGAAGGAGGAAUAA,32.9 nM,36.9 nM,,
GGUACUCAAAGAGUACCAAUACGAACAUGAGGAUCACCCAUGUAGGAUAUGCUACUCAAAGAGUAGCAGAAGGACAUGUGCCAU,42 nM,282 nM,,
AAGAGUACAGGAUAUACAUGAGGAUCACCCAUGUGAAAAUUAAGUGGCGUACCACAAAGUAGAAGGGUACUGGA,22.4 nM,50.8 nM,,
UAUAUAUAGUAAGGAUAUGUAUUAAAUUUAUAAACAGAAGGUACUGACAUGAGGAUCACCCAUGUUUUAGUGUGGGCAUGUAGA,99.6 nM,148 nM,,
UAUGUAUUCGUAGGAUAUCCGUUGAGACCGUGUGGAGAAGGACGAACAUGAGGAUCACCCAUGUGUCAUGGUGUAGACAAUUUU,65.5 nM,220 nM,,
AGUGCGUAUGUGAGGAUAUGCUGGUCCUUGGCUCGGCAGAAGGCACAUGAGGAUCACCCAUGUGGUGUCGUACG,62.2 nM,412 nM,,
CUGAUUAUACAAGGAUAUCUUUUGUUGUUUCGACUUACAUGAGGAUCACCCAUGUUAAUAUUUUUAGAGAAGGUGUAUUUUCAG,,,16.8 nM,20.3 nM
UAUGUGUCAGGAUAUUAGUAGUAAAUGAAUAAAAUUAUUACUGAGAAGGGACAUGAGGAUCACCCAUGUGCCUU,15.9 nM,20.3 nM,,
AGCGGCGCAGACCACCGCAAAACCAGAAGGACAUGAGGAUCACCCAUGUAACAAAACAGGGCGAUGUAGGAUAUGGCAGACCCA,13 nM,13.7 nM,,
UGGACCGAGCUGUCGGUUGGCUGGCAGGAUAUGACAUGAGGAUCACCCAUGUGGGAUCUAAAUUGUCAGAAGGGCCGUUCUGGG,212 nM,25.4 nM,,
GAGUGACAUGAGGAUCACCCAUGUGAGGAUAUCGGCCGGACCUUGUUAGCUUCCGCCGCGAGAAGGCACAUCGG,71.8 nM,157 nM,,
